# Source: PubChem BioAssay
# The list is not random: actives were taken first. Their share in the collection is about 1.6%.
# GALR2 ag – GALR2 receptor agonists, primary screen, cell-based; Galanin receptor type 2 (Homo sapiens), O43603; GALR2-expressing cells, agonist activation read-out; activation, % (concentration not given with the values); actives 0.48% (n = 140,000); AID 803, 2007; in the data active = activation above about 5%, passing the limit was not always enough;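 note: 0% = vehicle buffer wells and 100% = reference agonist at full effect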
# GALR2 blocker – GALR2 antagonists in receptor-expressing cells, primary screen. actives 0.39% (n = 140,000). inhibition, % at 4 µM. antagonist mode; in the data active = inhibition above about 27%;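 note: cells stimulated with galanin 1-16 at roughly its EC80; 0% = agonist challenge control and 100% = basal control without agonist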
# S1P2 blocker – human S1P2 receptor antagonists, primary screen, cell-based. cell-based S1P2 antagonist assay, inhibition at 5 uM. Sphingosine 1-phosphate receptor 2 (Homo sapiens), O95136. actives 0.21% (n = 97,000). inhibition, % at 5 µM. AID 736, 2007; in the data active = inhibition above about 45%;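 note: CRE beta-lactamase reporter cells expressing human S1P2 stimulated with S1P; 0% = agonist at EC80 alone and 100% = agonist plus reference antagonist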
# Target sequence (O95136 whole entry, looked up): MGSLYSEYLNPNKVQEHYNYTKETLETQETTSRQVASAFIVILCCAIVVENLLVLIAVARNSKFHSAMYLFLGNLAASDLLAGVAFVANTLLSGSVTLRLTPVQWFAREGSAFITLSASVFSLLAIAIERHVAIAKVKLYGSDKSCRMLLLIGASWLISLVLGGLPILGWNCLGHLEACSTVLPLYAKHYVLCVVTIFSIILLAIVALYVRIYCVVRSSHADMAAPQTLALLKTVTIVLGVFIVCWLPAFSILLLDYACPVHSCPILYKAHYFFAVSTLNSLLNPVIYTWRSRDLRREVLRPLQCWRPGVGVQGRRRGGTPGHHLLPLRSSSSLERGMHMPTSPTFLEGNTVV
# HIV Rev-RRE inh – HIV-1 Rev-RRE binding inhibitors, primary screen, biochemical, FRET, protein-RNA interaction. Rev peptide-RRE RNA binding. inhibition, % at 8 µM. actives 0.79% (n = 97,000);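 active = inhibition above the screen-wide mean plus 3 SD, cut at about 35% in these data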;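 note: 0% = median DMSO wells and 100% = median Neomycin B control wells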
# Target sequence (P05866 whole entry, looked up): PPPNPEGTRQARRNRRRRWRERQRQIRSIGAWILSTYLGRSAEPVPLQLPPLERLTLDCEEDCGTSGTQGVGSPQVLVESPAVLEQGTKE
#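 Test system: Cy5-tagged RRE RNA duplex with fluorescein-tagged Rev peptide; Probe or stimulus: labelled Rev peptide; Schedule: 5 min preincubation and 15 min binding, 25 °C; Signal: FRET fluorescence readout; Evaluation: % inhibition from 671/540 nm acceptor-to-donor ratio, scaled between controls; Control set: DMSO and neomycin B.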
# S1P2 agonist – S1P2 receptor agonists, primary screen, cell-based | Sphingosine 1-phosphate receptor 2 (Homo sapiens), O95136 | S1P2-expressing cell line, agonist reporter read-out | activation, % at 4.5 µM | actives 0.46% (n = 97,000) | AID 729, 2007; in the data active = activation above about 16%;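 note: 0% = vehicle low control and 100% = maximal reference agonist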
# * = called active by the depositor; x = no result given; [ ] = remark or other dose.
SMILES,GALR2 ag,GALR2 blocker,S1P2 blocker,HIV Rev-RRE inh,S1P2 agonist
COc1cc(NC(=S)N2CCCC(CO)C2)c(OC)cc1Cl (stereo unspecified),-0.4,-1.3,x,x,x
Cn1c(=N)c(S(=O)(=O)c2ccccc2)cc2c(=O)n3ccccc3nc21,2.6,-9.1,-57.0,5.3,21.5*
COc1ccc(CNCC(O)(c2ccc(Cl)cc2)c2ccc(Cl)cc2)cc1OC,-1.2,-20.1,18.6,62.9*,-1.6
CCSc1nnc(-c2ccncc2)o1,0.2,1.0,-1.6,6.2,-6.2
COc1cc2c(cc1OC)C1=C(C#N)CN(CC(=O)O)CN1CC2,-1.4,-8.3,-28.0,16.0,22.9*
COc1cc2cc(C(c3nnnn3C3CCCC3)N3CCCCC3)c(=O)[nH]c2cc1OC (stereo unspecified),-1.3,5.6,-0.8,9.7,-7.2
COc1ccc2cc(C(c3nnnn3C3CCCCC3)N3CCCCCC3)c3nnnn3c2c1 (stereo unspecified),13.1*,-2.3,10.8,9.4,-3.1
COc1ccccc1-c1c(C(F)(F)F)oc2cc(OCC(=O)Nc3cc(C)ccc3C)ccc2c1=O,-0.9,13.8,x,x,x
COC(=O)C1=C(C)N(Cc2ccco2)C(=O)N[C@H]1c1ccc(Br)cc1,-2.4,4.5,x,x,x
Cc1cccc(S(=O)(=O)C(C#N)c2nc3ccccc3nc2N2CCCC2)c1 (stereo unspecified),1.7,-3.3,2.4,82.3*[fluorescence artefact?],-1.5
COc1cc(NC(C)CCCN)c2ncccc2c1Oc1ccccc1 (stereo unspecified),-0.1,10.9,x,x,x
COCCOC(=O)c1c(NC(=O)CN2CCCc3ccccc32)sc(C(N)=O)c1C,-0.4,13.2,x,x,x
O=C(Nc1c2c(nc3ccccc13)CCCC2)c1ccccc1Cl,-2.0,13.4,x,x,x
Cc1ccc(S(=O)(=O)c2cc3c(=O)n4ccccc4nc3n(CC3CCCO3)c2=N)cc1 (stereo unspecified),-3.2,6.6,-37.9,10.7,-1.3
CCCCc1ccc(N=N/C(C(=O)Nc2cc(OC)c(NC(C)=O)cc2OC)=C(/C)O)cc1,0.5,6.5,x,x,x
COc1ccccc1CCn1c(N)c(C#N)c2nc3ccccc3nc21,2.0,-20.2,-31.3,14.1,16.1*
COc1ccc(Br)cc1/C(C)=N/NC1=NCCN1,-2.7,12.5,15.6,-12.1,-1.1
N#C/C(=C\c1c[nH]c2ccccc12)C(=O)Nc1ncc(Cc2ccc(Cl)cc2Cl)s1,6.4*,-9.8,x,x,x
Cc1nn2cc(-c3ccc(-c4ccccc4)cc3)nc2s1,-1.8,-29.9,8.2,1.1,-7.5
Cc1cc(C(=O)CN2C(=O)CCC2=O)c(C)n1Cc1ccccc1,-0.5,-10.7,-40.7,0.9,150.3*
Cc1ccc(C)c(S(=O)(=O)C(C#N)c2nc3ccccc3nc2N2CCCC2)c1 (stereo unspecified),-1.1,9.1,5.3,63.8*,-3.7
Cc1ccc(-c2nc(N/N=C/c3ccccc3[N+](=O)[O-])c3ccccc3n2)cc1,-1.6,-3.6,8.5,-0.8,-2.5
CCCSc1nc2c(cnn2-c2ccccc2)c(=O)[nH]1,-0.7,7.9,x,x,x
COc1ccc2[nH]c(=O)c(CN(C3CCCCC3)C(c3nnnn3Cc3ccco3)C(C)C)cc2c1 (stereo unspecified),-0.8,1.3,10.5,43.0*,-4.8
Cc1sc2nc(CSc3nnc(Cc4cccs4)n3C3CCCCC3)[nH]c(=O)c2c1C,-1.0,11.8,2.4,55.8*,-7.0
SMILES,GALR2 ag,GALR2 blocker,S1P2 blocker,HIV Rev-RRE inh,S1P2 agonist
CCOC(=O)c1c(Nc2ccc(Cl)cc2)sc(/C=C2\C=Nc3ccccc32)c1O,-2.4,6.7,7.6,40.5*,-3.2
CCN1c2ccccc2NC2C1C(C(C)=O)C(=O)N2c1ccc(Cl)cc1 (stereo unspecified),-0.7,1.1,3.0,49.5*,-0.9
Cc1ccc(CN=Cc2[nH]c3ccc(Br)c(Cl)c3c2O)cc1,-3.0,9.6,-6.6,115.6*[fluorescence artefact?],-0.6
COc1cc2c(cc1OC)-c1cc(OCc3ccccc3Cl)nc(=O)n1CC2,0.8,-1.1,-51.3,6.8,29.2*
N=c1c(S(=O)(=O)c2ccc(Cl)cc2)cc2c(=O)n3ccccc3nc2n1CCN1CCOCC1,8.3*,-0.8,x,x,x
CCSc1nnc(-c2sc3nnc(-c4ccccc4)c(-c4ccccc4)c3c2N)o1,-3.1,4.4,10.7,117.0*[fluorescence artefact?],-10.4
CCCCOC(=O)C1Cc2ccccc2C(=O)O1 (stereo unspecified),-1.8,3.0,-3.1,4.2,-1.3
CCN(CC)c1ccc2cc(C(N)=O)c(=O)oc2c1,1.2,-5.5,-7.4,41.3*,20.5*
CCCCn1c(/N=C/c2ccc3c(c2)OCO3)nc2ccccc21,0.8,-13.5,3.9,3.6,-0.5
COC(=O)C1=CN(C)C=C(C(=O)OC)C1c1ccc(O)c(OC)c1,-0.2,-2.2,-0.3,5.2,-6.2
CCOc1ncccc1C(=O)OCC(=O)Nc1cc(C)ccc1C,-3.1,7.2,-0.5,7.2,20.7*
CCOC(=O)c1c(NC(=O)Cn2nnc(-c3ccc(Cl)cc3)n2)sc(CC)c1C,-0.9,-16.6,-16.7,2.4,-2.0
COc1cc(/C=C(\NC(C)=O)C(=O)NC(C)(C)C)ccc1OC(C)=O,-1.1,-3.1,x,x,x
N#C/C(=C/c1ccc(-c2ccc(S(N)(=O)=O)cc2)o1)C(=O)Nc1ccccc1,0.5,-2.6,x,x,x
Cc1ccc(-n2c(SCC(=O)Nc3cc(C)on3)nc3c([nH]c4ccccc43)c2=O)cc1,2.3,3.2,-9.3,7.0,17.7*
COc1ccc2nc(N3CCCC3)c(C#N)cc2c1,0.1,2.4,15.3,46.8*,-4.0
COc1cccc(-c2cn3nc(C)c(C)nc3n2)c1,0.2,-15.9,1.5,39.7*,2.0
Cc1cccc(C)c1NC(=O)c1sc(Cl)nc1C,-1.3,9.3,x,x,x
O=C(O)CCC(=O)N1CCN(c2nc(-c3ccccc3Cl)c3cc(Br)ccc3n2)CC1,9.6,8.6,-14.9,0.5,16.4*
O=C(COC(=O)c1nc(-c2ccccc2)n(-c2cccc(C(F)(F)F)c2)n1)NCc1cccs1,-0.6,6.8,x,x,x
CCOC(=O)CCS(=O)(=O)c1nc(-c2ccccc2)cc(C(F)(F)F)n1,3.4,19.2,-11.2,10.8,0.2
CCN(CC)c1ccc2cc(C(=O)Nc3ccccn3)c(=O)oc2c1,19.2*,-5.4,x,x,x
CCOC(=O)C1=C(O)/C(=C/c2cc(OC)c(O)c(OC)c2)SC1=Nc1ccc(OC)cc1,7.3*,5.9,x,x,x
Cc1noc(C)c1C(=O)NCCc1ccc(Cl)cc1,0.8,-10.3,17.3,95.0*[fluorescence artefact?],-6.3
CCC1=NN2C(=N)/C(=C\c3ccc(SCc4ccco4)o3)C(=O)N=C2S1,-2.4,-8.9,4.9,36.2*,-4.7
O=c1oc2ccccc2cc1-c1ccc(O)cc1O,-0.9,5.5,x,x,x
O=c1ccn(-c2cccc(C(F)(F)F)c2)nc1-c1ccn(-c2ccccc2F)n1,-2.1,-10.3,-29.4,2.6,18.6*
CSc1cccc(NC(=O)/C=C/c2cccc(Cl)c2)c1,-2.2,4.1,x,x,x
